Shown are actives, neighbours in structure and some others; about 1.8% of the full set was active somewhere.
APJ antagonist = APJ receptor antagonism. P35414. AID 2521. actives 0.32% (n = 330,000). inhibition, % at 20 µM. CHO-K1 APJ beta-arrestin complementation, luminescence;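 active = inhibition above about 40% at 20 µM, limit read from the data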;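 note: cells challenged with 10 nM apelin-13 agonist together with compound; plate controls were apelin-13 plus DMSO wells for no effect and DMSO wells lacking apelin-13 for full effect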
Target sequence (P35414 whole entry, looked up): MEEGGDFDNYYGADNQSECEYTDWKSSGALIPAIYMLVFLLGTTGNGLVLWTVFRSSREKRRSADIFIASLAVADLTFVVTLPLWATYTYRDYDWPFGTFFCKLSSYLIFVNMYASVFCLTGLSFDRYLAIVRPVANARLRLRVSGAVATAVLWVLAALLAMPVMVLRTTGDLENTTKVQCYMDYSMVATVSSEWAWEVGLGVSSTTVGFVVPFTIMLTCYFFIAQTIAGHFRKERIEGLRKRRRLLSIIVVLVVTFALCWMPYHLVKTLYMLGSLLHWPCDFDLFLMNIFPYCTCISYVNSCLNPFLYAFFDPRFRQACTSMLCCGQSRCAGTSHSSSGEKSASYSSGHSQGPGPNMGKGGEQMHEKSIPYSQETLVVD
CXCR6 inh = inhibitors of human CXCR6 receptor. O00574. CHO-K1 PathHunter CXCR6 beta-arrestin, luminescence. inhibition, % at 20 µM. actives 0.36% (n = 360,000); in the data active = inhibition above about 34%, passing the limit was not always enough;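 note: antagonist mode with CXCL16 agonist at 10 nM final; 0% = 10 nM CXCL16 with DMSO and 100% = unstimulated wells without agonist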
APJ ag = APJ receptor agonism. AID 2520. activation, % at 20 µM. P35414. CHO-K1 APJ PathHunter beta-arrestin, luminescence; 0% DMSO wells, 100% apelin. actives 0.11% (n = 330,000);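 active = activation more than six SD over the plate average, tested at 20 µM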;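 note: 0% = DMSO alone and 100% = apelin-13 at 10 nM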
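Assay system: CHO-K1 cells stably expressing ProLink-tagged human APJ and arrestin–beta-gal acceptor. Compound dosing: 20 µM single point, 1% DMSO. Times: 16-18 h seeding, 90 min dark compound exposure, 60 min detection. Detection: beta-gal luminescence. Evaluation: APJ–arrestin association signal. Controls: negative DMSO alone, positive Apelin-13 at 10 nM.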
EBI2 antag = EBI2 (human) antagonism; P32249; EBI2 beta-arrestin recruitment, luminescence, 7a,25-OHC stimulated; inhibition, % at 5 µM; actives 0.81% (n = 360,000); in the data active = inhibition above about 38%;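 note: enzyme fragment complementation signal reports receptor beta-arrestin coupling in cells; 0% = agonist plus DMSO wells and 100% = wells without agonist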
CCR6 antagonist = CCR6 (human) receptor antagonism; P51684; CHO-K1 CCR6 PathHunter beta-arrestin, luminescence, CCL20-stimulated; inhibition, % at 20 µM; actives 0.49% (n = 340,000);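 active = compounds whose inhibition of the agonist-driven luminescence signal at 20 µM reaches about 50%, limit read from the data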;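 note: cells stimulated with CCL20 at 14 nM final; plate controls were DMSO with CCL20 for no effect and DMSO without agonist for full effect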
Target sequence (P51684 whole entry, looked up): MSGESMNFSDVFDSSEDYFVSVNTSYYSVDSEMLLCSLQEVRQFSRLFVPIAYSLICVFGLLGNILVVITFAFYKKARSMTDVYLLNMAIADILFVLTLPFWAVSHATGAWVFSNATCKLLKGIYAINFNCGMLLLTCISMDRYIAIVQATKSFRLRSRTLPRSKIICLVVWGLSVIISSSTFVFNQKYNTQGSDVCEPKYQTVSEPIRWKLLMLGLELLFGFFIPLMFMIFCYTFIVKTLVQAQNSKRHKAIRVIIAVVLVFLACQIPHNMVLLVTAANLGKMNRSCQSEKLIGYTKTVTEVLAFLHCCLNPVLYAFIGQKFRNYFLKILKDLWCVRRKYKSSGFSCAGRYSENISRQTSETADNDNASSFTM
Beta2AR agonist = human beta-2 adrenergic receptor agonism by FAP | P07550 | Am2.2-beta2AR cells, FAP receptor internalization, flow cytometry | response, % (no concentration beside the values) | actives 0.43% (n = 340,000) | AID 504454;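 active = response above a set limit, near 3 SD of response in nonfluorescent compounds, cut at about 42% in these data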
EBI2 conf = confirmation of human EBI2 receptor antagonists. shares compounds with EBI2 antag. EBI2 beta-arrestin luminescence, 7a,25-OHC antagonism. inhibition, % at 5 µM. actives 29% (n = 2,400). AID 651997;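 active = inhibition of at least 50%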
EBI2 agonist = counter-screen for EBI2 antagonists: EBI2 agonist activity; shares compounds with EBI2 antag; EBI2-expressing cells, agonist mode, luminescence, 60 min; 0% vehicle, 100% 7α,25-dihydroxycholesterol control; activation, % at 5 µM; 2,400 tested, under 10 active; AID 652000;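 active = activation of at least 50%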
bGal cs = counter-screen for EBI2 antagonists: E. coli beta-galactosidase inhibition; shares compounds with EBI2 antag; purified beta-galactosidase, luminescent Galacton Star, 15 min; inhibition, % at 5 µM; actives 1% (n = 2,400); AID 652176;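 active = replicate-average signal at least 3 plate SD below neutral wells, shown as high inhibition, flagging enzyme-inhibiting false positives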;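 note: 0% = DMSO wells with enzyme and 100% = wells lacking enzyme; higher means stronger loss of beta-gal luminescence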
An asterisk follows results filed as active; / = no result shown.

SMILES | APJ antagonist | CXCR6 inh | APJ ag | EBI2 antag | CCR6 antagonist | Beta2AR agonist | EBI2 conf | EBI2 agonist | bGal cs
COc1ccc(-c2nc(N)ncc2-c2ccc(OC)c(OC)c2)c(O)c1 | 10.3 | 0.8 | -0.6 | 57.3* | 4.4 | 17.4 | 26.5 | 0.4 | -6.4
O=C(Cn1ncc(Cl)c(Cl)c1=O)NC1CCCCC1 | 13.8 | 5.5 | -3.8 | 4.3 | -10.2 | 14.7 | / | / | /
CSc1ccccc1C(=O)OCC(=O)N1CCCCCC1 | 10.8 | 2.1 | -5.2 | 4.6 | 3.5 | -3.6 | / | / | /
COc1ccc(C2c3ccc(O)cc3Oc3ncn4nc(-c5cccnc5)nc4c32)cc1OC (configuration not stated) | 4.5 | 13.1 | -2.0 | 81.5* | 13.4 | -1.1 | 55.4* | -1.0 | 8.9
Oc1cccc(/C=C/c2ccc3cccc(O)c3n2)c1 | -9.9 | 30.4 | 0.4 | -6.2 | 31.4 | 24.0 | / | / | /
Cc1nc(N)nc(N)c1Oc1ccc(Cl)cc1 | / | -1.1 | / | 8.5 | 8.8 | 1.5 | / | / | /
COc1cccc2cc(C(=O)N3CCN(c4ccc(C)cc4C)CC3)c(=O)oc12 | 13.5 | 0.1 | 3.2 | 46.9* | -14.2 | -0.5 | 32.8 | 0.7 | 8.5
COc1ccccc1N1CCN(C(=O)c2ccc(-c3ccccc3)cc2)CC1 | 10.7 | -3.3 | -0.2 | 73.5* | 12.2 | -2.0 | 40.3 | -1.4 | -8.6
COc1ccc(N2CCN(C(=O)c3cc4c(C)nc5ccccc5c4o3)CC2)cc1 | 9.1 | 0.7 | -2.5 | 53.8* | 2.4 | -3.2 | 42.5 | 0.8 | 7.6
O=C1NC[C@H](CCCCN2C[C@H](Cc3ccc(O)cc3)N(CCC3CCCCC3)C(=O)C2=O)N(CCC2CCCCC2)C1=O | / | 6.7 | / | -3.0 | / | / | / | / | /
COc1cc2nc(CN3CCN(S(=O)(=O)c4cc(C)ccc4C)CC3)[nH]c(=O)c2cc1OC | 10.2 | 3.1 | -2.8 | 59.7* | 13.7 | 9.1 | 36.7 | 1.6 | 1.4
OC(c1cccc(CN2CCCCC2)c1)c1ncc(-c2cccc3ccccc23)[nH]1 (configuration not stated) | / | -1.6 | / | -2.0 | / | / | / | / | /
COc1ccc(CC(=O)OCC(=O)Nc2ncc(Cl)c(C)c2Cl)cc1 | 13.5 | 6.8 | -4.3 | -4.1 | 8.0 | -5.5 | / | / | /
COc1ccc(C(=O)N2CCN(c3ccc(C)cc3C)CC2)cc1OC | -57.7 | 0.6 | -3.1 | 78.2* | 8.0 | 1.4 | 53.2* | 0.8 | 8.9
CN(Cc1ccccc1)C(c1ccnc2ccccc12)c1nnnn1-c1ccc2c(c1)OCCO2 (configuration not stated) | / | 14.2 | / | 20.8 | / | / | / | / | /
CCc1ccc(OCC(=O)N2CCN(c3ccccc3F)CC2)cc1 | -8.5 | 4.1 | 0.9 | 64.7* | 11.3 | 0.7 | 75.5* | -0.3 | 3.1
Cc1ccc2c(c1)cc(C(=O)N1CCN(c3ccccn3)CC1)n2C | 9.1 | 13.5 | -2.8 | 46.7* | 9.4 | -0.6 | 33.9 | -1.7 | -9.1
COc1ccc(OC)c(S(=O)(=O)N2CCN(Cc3ccccc3)CC2)c1 | -12.2 | -2.5 | -0.5 | -1.6 | -2.3 | -0.8 | / | / | /
CCCNC(=O)c1cc2c(c(-c3cccc(-c4ccc(F)cc4)c3)n1)[C@H](CCO)N(S(=O)C(C)(C)C)C2 (some centres not stated) | / | 13.0 | / | 60.8* | / | / | 18.7 | -0.3 | -12.2
Cc1nn(-c2ccccc2)c(C)c1C(=O)OCC(=O)Nc1ccccc1Cl | / | -2.2 | / | -3.0 | / | / | / | / | /
Cc1c(C(=O)N2CCN(CCc3ccccn3)CC2)oc2ccc(F)cc12 | -6.8 | 0.7 | 0.2 | 15.4 | 4.5 | -7.6 | / | / | /
Cc1cc(C)cc(NC(=O)C(c2ccccc2)N2CCCC2)c1 (configuration not stated) | 4.1 | 9.6 | -0.7 | 1.6 | 17.4 | 2.3 | / | / | /
Cc1cccc(Nc2nc(-c3c(C)nc4ccccn34)cs2)c1 | 14.9 | 1.2 | -1.4 | 63.1* | 4.1 | -6.6 | 54.4* | 1.1 | 7.3
CC(C)(C)c1ccc(NC(=O)C2=CN3CCS(=O)(=O)N=C3C=C2)cc1 | -4.6 | 2.3 | -4.0 | -2.5 | 3.3 | -5.3 | / | / | /
O=S(=O)(c1ccc(Oc2ccc(Cl)cc2)nc1)N1CCOCC1 | -8.8 | -6.9 | 5.0 | 52.0* | -4.3 | -8.8 | 26.7 | 0.2 | -5.8
SMILES | APJ antagonist | CXCR6 inh | APJ ag | EBI2 antag | CCR6 antagonist | Beta2AR agonist | EBI2 conf | EBI2 agonist | bGal cs
COc1ccc(N(C(=O)Cn2nnc(-c3ccc(Cl)cc3)n2)C(C(=O)NCC2CCCO2)c2ccc(C)cc2)cc1 (configuration not stated) | -4.8 | -5.9 | -4.1 | 61.3* | -0.3 | -1.2 | 21.7 | -0.7 | -7.0
NC(=O)CC(NC(=O)c1ccc(Br)cc1)c1ccc(N2CCN(c3ccccc3)CC2)c([N+](=O)[O-])c1 (configuration not stated) | 5.9 | 5.0 | -2.3 | 1.0 | 21.3 | -13.3 | / | / | /
Cn1c(=Nc2ccc(N3CCOCC3)cc2)ccc2ccccc21 | -3.4 | 6.7 | 0.2 | 5.7 | -5.3 | -1.1 | / | / | /
COc1ccc(Br)c(C(=O)OCC(=O)NC2CCCCCCC2)c1 | / | 5.3 | / | 3.7 | / | / | / | / | /
CCN(CC)S(=O)(=O)c1ccc2c(c1)nc(SCC(=O)N1CCCCCC1)n2-c1ccc(OC)cc1 | 11.9 | 11.4 | 0.9 | 47.1* | 14.6 | -12.9 | 56.4* | 1.1 | 1.3
COC(=O)c1c(C)[nH]c(C(=O)OCc2csc(CC(=O)Nc3ccccc3C)n2)c1C | -2.1 | -11.5 | 0.1 | 2.6 | 13.9 | 10.9 | / | / | /
CCOc1ccccc1C1NC(=O)c2ccccc2N1 (configuration not stated) | / | 3.1 | / | -11.0 | 9.1 | 9.8 | / | / | /
COc1ccc(NS(=O)(=O)c2ccc3c(c2)CCCN3C(C)=O)cc1 | -6.0 | 4.2 | 18.3 | -6.0 | -16.4 | 1.6 | / | / | /
O=C(Nc1ccc(O)cc1)c1ccc2c(c1)C(=O)N(Cc1ccccc1)C2=O | -24.0 | -8.2 | 1.2 | 56.8* | -1.0 | 7.7 | 21.5 | 1.0 | 9.2
Cc1ccc(NC2=CC(=O)CC(c3ccccc3)C2)cc1 (configuration not stated) | 2.2 | -5.9 | -0.3 | 54.6* | 5.8 | -14.7 | 41.9 | 1.9 | 5.5
Cc1nc2ccccc2nc1OCc1ccccc1 | 0.7 | 6.9 | -4.2 | -6.8 | 26.6 | 1.9 | / | / | /
CN(C)C(=O)CCc1ccc2c3c([nH]c2c1)[C@]1(CCc2ccccc2)[C@@H](C(=O)N2CCCCC2)C[C@H](CC(=O)NCc2ccco2)C(=O)N1CC3 | / | -1.3 | / | 2.8 | 33.6 | 3.5 | / | / | /
